In paper PMC11561146 (Communications Biology, 2024):
Entries after “also recorded” stand apart in the source; their conditions may differ.

Key:
TrK13-WT [1] = molecular target: T1, TrK13-WT (Plasmodium falciparum, UniProt Q8IDQ2); assay: UV-visible spectrophotometry of heme binding
T1 sequence (Q8IDQ2 189-726): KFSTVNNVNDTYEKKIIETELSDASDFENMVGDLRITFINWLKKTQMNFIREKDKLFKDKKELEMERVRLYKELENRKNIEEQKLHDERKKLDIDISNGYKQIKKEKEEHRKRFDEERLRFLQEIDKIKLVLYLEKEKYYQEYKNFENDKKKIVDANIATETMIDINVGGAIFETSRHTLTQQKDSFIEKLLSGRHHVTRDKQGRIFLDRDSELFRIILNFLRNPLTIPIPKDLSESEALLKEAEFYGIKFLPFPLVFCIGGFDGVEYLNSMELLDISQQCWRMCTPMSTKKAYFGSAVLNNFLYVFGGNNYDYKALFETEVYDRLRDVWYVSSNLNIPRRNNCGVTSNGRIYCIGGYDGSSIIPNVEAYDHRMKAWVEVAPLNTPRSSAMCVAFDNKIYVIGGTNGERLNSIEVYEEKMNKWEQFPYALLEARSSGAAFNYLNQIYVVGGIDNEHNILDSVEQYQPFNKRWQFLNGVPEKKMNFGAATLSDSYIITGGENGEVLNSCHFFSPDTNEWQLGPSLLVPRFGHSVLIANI

[2] = Detection of ART activated species; type: biochemical; settings: heme: ART or derivative 1:1.20, 30 min, reducing conditions
Outline: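 Heme under reducing conditions was reacted with test compound for 30 min, with no protein. Mixtures were run on a C4 column at 1 mL/min using a 0.05% TFA water/acetonitrile gradient (A/B 63/37 to 52/48 over 15 min, then 15 min hold), with Soret detection at 410 nm. Free heme and AAS peaks were integrated, and AAS was given as a percentage of heme by AUC; mean ± SD, three independent experiments.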

heme bound to TrK13-WT = assay: Detection of AAS by HPLC, protein-bound heme after G-25 desalting; type: biochemical, Plasmodium falciparum; settings: heme-TrK13 mixture desalted (G-25) before ART addition
Outline: (§1)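 Recombinant TrK13 protein (10 µM) was incubated with 60 µM reduced heme for 30 min at 37°C. Unbound heme was removed on a G-25 desalting column, then 72 µM test compound was added for another 30 min. Products were separated on a C4 column at 1 mL/min with 0.05% TFA water/acetonitrile (A/B 63/37 to 52/48 over 15 min, then 15 min hold). Detection was at 410 nm. AAS was expressed as a percentage of heme peak area (AUC); mean ± SD, three independent experiments.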

[3] = system: heme bound to TrK13-R539T; assay: as above; type: biochemical, Plasmodium falciparum; settings: heme-TrK13 mixture desalted (G-25) before ART addition
Outline: as §1

heme-bound TrK13-WT = assay: Detection of AAS by UV-visible spectrophotometry; type: biochemical, Plasmodium falciparum; settings: for increase in the intensity of the 380 nm peak vs heme-bound protein without ART: 200 µM ART or DOA, 30 min, after G-25 desalting
heme-bound TrK13-A578S = assay: Detection of AAS by UV-visible spectrophotometry; type: biochemical, Plasmodium falciparum; settings: 200 µM ART, 30 min
Outline: (§2)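 Purified recombinant protein (10 µM) is incubated for 1 h at room temperature with or without equimolar dithionite-reduced heme (or Zn-PPIX). It is then desalted on a G-25 spin column to remove unbound heme. The >5 kDa eluate is incubated with 200 µM ART or DOA for 30 min. Spectra are scanned at 250–700 nm for the Soret peak, with no-heme and no-ART controls.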

heme-TrK13-R539T complex = assay: Detection of AAS by UV-visible spectrophotometry; type: biochemical, Plasmodium falciparum; settings: 200 µM ART, 30 min
Outline: as §2

heme-TrK13-C580Y complex = assay: Detection of AAS by UV-visible spectrophotometry; type: biochemical, Plasmodium falciparum; settings: 200 µM ART, 30 min
Outline: as §2

heme-BSA complex = heme-BSA complex (Bos taurus, UniProt P02769); assay: Detection of AAS by UV-visible spectrophotometry; type: biochemical; settings: ART, 30 min
Outline: as §2

heme-PfHRP2 complex = assay: Detection of AAS by UV-visible spectrophotometry; type: biochemical, Plasmodium falciparum; settings: ART, 30 min
[4] = system: recombinant TrK13-WT protein; assay: UV-visible spectrophotometry of TrK13-WT with metal salts; type: binding, Plasmodium falciparum; settings: TrK13-WT 5 μM, metal salt 500 μM (100-times molar excess)
[5] = system: recombinant TrK13-WT protein; assay: Ferene S colorimetric assay of iron binding; set-up: species or system Plasmodium falciparum; settings: TrK13-WT 5 μM, 30-times molar excess (150 μM) FAS, G-25 desalted
[6] = system: TrK13-QNG (E688Q-E691N-H697G); assay: Ferene S colorimetric assay of iron binding; set-up: species or system Plasmodium falciparum; settings: Ferene S assay with FAS
TrK13-WT [7] = molecular target: T1, TrK13-WT; type: binding; settings: TrK13-WT 10 µM, 10-fold molar excess of competitor
Outline: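 TrK13-WT (10 µM) was preincubated for 1 h at RT with 100 µM reduced heme or a heme analog. Hemin-agarose beads (50% v/v suspension) were then added for 1 h at RT, rotating, in MOPS pH 7.4. Beads were washed five times with MOPS. Bound protein was eluted in Laemmli buffer and resolved by SDS-PAGE with Coomassie staining. Band pixel intensity was expressed relative to the no-competitor band, set as 100%.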

TrK13-WT [8] = molecular target: T1, TrK13-WT; assay: Tryptophan fluorescence quenching by heme; type: binding
TrK13-R539T = molecular target: T2, TrK13-R539T (Plasmodium falciparum, UniProt Q8IDQ2, R539T); assay: Tryptophan fluorescence quenching by heme; type: binding
T2 sequence (Q8IDQ2 189-726 R539T): T1 sequence (Q8IDQ2 189-726)

TrK13-C580Y = molecular target: T3, TrK13-C580Y (Plasmodium falciparum, UniProt Q8IDQ2, C580Y); assay: Tryptophan fluorescence quenching by heme; type: binding
T3 sequence (Q8IDQ2 189-726 C580Y): T1 sequence (Q8IDQ2 189-726)

TrK13-A578S = molecular target: T4, TrK13-A578S (Plasmodium falciparum, UniProt Q8IDQ2, A578S); assay: Tryptophan fluorescence quenching by heme; type: binding
T4 sequence (Q8IDQ2 189-726 A578S): T1 sequence (Q8IDQ2 189-726)

[9] = protein 10 µM, heme 0–5 µM, excitation 295 nm
[10] = tryptophan fluorescence quenching

heme-BSA complex, sequence (P02769 25-607, one chain of several): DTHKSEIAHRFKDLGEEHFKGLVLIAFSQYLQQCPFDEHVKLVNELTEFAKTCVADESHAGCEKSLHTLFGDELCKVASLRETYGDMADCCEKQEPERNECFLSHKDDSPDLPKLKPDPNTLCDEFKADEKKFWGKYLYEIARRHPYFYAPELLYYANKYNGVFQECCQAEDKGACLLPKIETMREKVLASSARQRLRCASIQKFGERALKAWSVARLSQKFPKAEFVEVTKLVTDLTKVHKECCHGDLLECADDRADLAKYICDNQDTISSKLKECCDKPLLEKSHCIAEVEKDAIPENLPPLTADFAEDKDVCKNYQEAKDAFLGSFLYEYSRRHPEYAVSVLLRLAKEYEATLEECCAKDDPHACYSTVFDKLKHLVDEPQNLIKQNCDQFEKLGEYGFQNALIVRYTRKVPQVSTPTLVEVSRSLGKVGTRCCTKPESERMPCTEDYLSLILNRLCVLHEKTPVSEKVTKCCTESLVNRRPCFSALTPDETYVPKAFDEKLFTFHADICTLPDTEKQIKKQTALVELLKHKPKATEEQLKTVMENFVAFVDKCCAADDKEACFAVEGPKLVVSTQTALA

**Q.** With `C[C@@H]1CC[C@H]2[C@@H](C)C(=O)O[C@@H]3O[C@@]4(C)CC[C@@H]1[C@]32OO4` [ART, artemisinin] as the molecule, how does the “changes in the spectral profile of TrK13-WT at 250–700 nm (direct interaction)” value (TrK13-WT [1]; TrK13-WT 10 µM with excess (200 µM) ART, no heme) read?
**A.** no visible changes

**Q.** What about the “AAS peaks in the HPLC chromatogram at 410 nm” value [2] of the same molecule?
**A.** additional peaks

**Q.** What about the “Percentage of AAS versus heme (area under the curve)” value (heme bound to TrK13-WT) of the same molecule?
**A.** ~ 50%

**Q.** What about the “Percentage of AAS versus heme (area under the curve)” value [3] of the same molecule?
**A.** ~ 30%

**Q.** And the “increase in the intensity of the 380 nm peak vs heme-bound protein without ART” value (heme-bound TrK13-WT)?
**A.** ~ 42%

**Q.** What about the “increment in the 380 nm absorbance peak after addition of ART” value (heme-bound TrK13-WT; Fe^3+ hemin not pre-reduced to Fe^2+ heme) of the same molecule?
**A.** No increment

**Q.** And the “increase in peak intensity at 380 nm” value (heme-bound TrK13-A578S)?
**A.** ~ 176%

**Q.** What about the “increase in peak intensity at 380 nm” value (heme-TrK13-R539T complex) of the same molecule?
**A.** barely detectable increase

**Q.** And the “increase in peak intensity at 380 nm” value (heme-TrK13-C580Y complex)?
**A.** barely detectable increase

**Q.** What about the “AAS formation (peak absorbance at 380 nm)” value (heme-BSA complex) of the same molecule?
**A.** no AAS formation

**Q.** What about the “AAS formation (peak absorbance at 380 nm)” value (heme-PfHRP2 complex) of the same molecule?
**A.** no AAS formation

**Q.** Which “AAS peaks in the HPLC chromatogram at 410 nm” value [2] does the source give for `C[C@H]1[C@@H](O)O[C@@H]2O[C@@]3(C)CC[C@H]4[C@H](C)CC[C@@H]1[C@@]24OO3` [DHA, dihydroartemisinin] here?
**A.** additional peaks

**Q.** Which “increase in the intensity of the 380 nm peak vs heme-bound protein without ART” value (heme-bound TrK13-WT) does the source give for `C[C@@H]1CC[C@H]2[C@@H](C)C(=O)O[C@@H]3O[C@@]4(C)CC[C@@H]1[C@]32O4` [DOA, deoxyartemisinin] here?
**A.** no increase; also recorded: no hyperchromic shift

**Q.** What does the source list for `O=S(=O)([O-])[O-].O=S(=O)([O-])[O-].[Fe+2].[NH4+].[NH4+]` [FAS, ferrous ammonium sulfate]?
**A.** increase in the absorbance of TrK13-WT at 280 nm relative to TrK13-WT alone (no salts) [4]: 5.82 times; increase in the absorbance at 595 nm in the eluate vs FAS alone or TrK13-WT alone controls [5]: Approximately 10 fold; reduction in absorbance at 595 nm in TrK13-QNG compared to TrK13-WT [6]: ~ 33%

**Q.** For `O=S(=O)([O-])[O-].O=S(=O)([O-])[O-].[Fe+3].[NH4+]` [FES, ferric ammonium sulfate], which “increase in the absorbance of TrK13-WT at 280 nm relative to TrK13-WT alone (no salts)” value [4] is on record?
**A.** 12.84 times

**Q.** With `C=CC1=C(C)c2cc3[nH]c(cc4nc(cc5[nH]c(cc1n2)c(C)c5CCC(=O)O)C(CCC(=O)O)=C4C)c(C)c3C=C` [PPIX, protoporphyrin IX] as the molecule, how does the “inhibition of TrK13-WT binding to hemin-agarose beads” value (TrK13-WT [7]) read?
**A.** ~ 50%

**Q.** Which “inhibition of TrK13-WT binding to hemin-agarose beads” value (TrK13-WT [7]) does the source give for `C=CC1=C(C)c2cc3[n-]c(cc4[n-]c(cc5nc(cc1n2)C(C)=C5C=C)c(C)c4CCC(=O)O)c(CCC(=O)O)c3C.[Zn+2]` [Zn-PPIX] here?
**A.** ~ 65%

**Q.** What about the “increase in absorbance at 380 nm on ART addition, Zn-PPIX instead of heme” value (heme-bound TrK13-WT; TrK13-WT with Zn-PPIX, then ART) of the same molecule?
**A.** no increase

**Q.** Which Kd (TrK13-WT [1]; read-out: Kd (double reciprocal plot of 1/ΔA versus 1/[heme]), TrK13-WT 10 µM titrated with heme 0-26 µM, G25 desalted) does the source give for `C=CC1=C(C)c2cc3[nH]c(cc4nc(cc5[nH]c(cc1n2)c(C)c5C=C)C(C)=C4CCC(=O)O)c(CCC(=O)O)c3C.[Fe+3]` [heme, ferrous protoporphyrin IX] here?
**A.** 36.22 ± 0.1 nM

**Q.** What about the “Stern-Volmer quenching constant (KSV)” value (TrK13-WT [8]; [9]) of the same molecule?
**A.** 0.59 µM⁻¹

**Q.** And the “Association constant (Ka)” value (TrK13-WT [8]; [10])?
**A.** 1.35E + 11 M^-1

**Q.** And the “Stern-Volmer quenching constant (KSV)” value (TrK13-R539T; [9])?
**A.** 1.17 µM⁻¹

**Q.** What about the “Association constant (Ka)” value (TrK13-R539T; [10]) of the same molecule?
**A.** 7.86E + 07 M^-1

**Q.** What about the “Stern-Volmer quenching constant (KSV)” value (TrK13-C580Y; [9]) of the same molecule?
**A.** 1.75 µM⁻¹

**Q.** What about the “Association constant (Ka)” value (TrK13-C580Y; [10]) of the same molecule?
**A.** 1.47E + 07 M^-1

**Q.** And the “Stern-Volmer quenching constant (KSV)” value (TrK13-A578S; [9])?
**A.** 0.66 µM⁻¹

**Q.** And the “Association constant (Ka)” value (TrK13-A578S; [10])?
**A.** 2.88E + 11 M^-1
